Data set [1] in a line: Half life of the compound in buffer. It is filed as physicochemical. The essentials: (§1)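 Electrophile (20 μmol) incubated at 37 °C either in pH 7.4 buffer, or in DMSO-d6/D2O (5:1), with or without glutathione. Decay followed by 1H NMR kinetics. First-order rate constant kpseudo-1st taken from ln[electrophile] versus time; t1/2 = 0.693/(60×k), in min.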
Data set [2] is described as follows: Half life of the compound in DMSO. It counts as physicochemical. Summed up: as §1
The target of data set [3] is T1, Fructose-1,6-bisphosphatase 1 (Homo sapiens, UniProt P09467).
T1 sequence (P09467 whole entry): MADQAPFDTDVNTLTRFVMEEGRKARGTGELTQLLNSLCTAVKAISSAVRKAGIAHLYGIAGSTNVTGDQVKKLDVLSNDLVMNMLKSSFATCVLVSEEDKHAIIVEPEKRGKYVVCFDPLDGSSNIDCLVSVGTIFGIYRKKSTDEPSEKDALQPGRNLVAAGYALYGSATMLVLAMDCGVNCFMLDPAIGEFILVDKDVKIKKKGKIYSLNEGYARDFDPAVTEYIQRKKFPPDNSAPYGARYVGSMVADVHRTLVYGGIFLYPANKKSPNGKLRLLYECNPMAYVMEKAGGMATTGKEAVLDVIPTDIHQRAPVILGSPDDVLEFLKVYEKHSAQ
Put plainly: Inhibition of human FBPase expressed Escherichia coli BL21 in by malachite green dye based spectrophotometry. The essentials:
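His-tagged human liver FBPase expressed in E. coli BL21(DE3) and purified by Ni affinity. Phosphate released from FBP complexed with ammonium molybdate/malachite green and read at 620 nm against a KH2PO4 standard curve (2−60 μM). Initial rates at saturating substrate, fixed effector and varied inhibitor fitted to the Hill equation for IC50.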

Data set [4] is filed under the species Homo sapiens. Put plainly: Selectivity ratio of IC50 for human FBPase to IC50 for recombinant ALDOB (unknown origin). Summed up:
(§2)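 Aldolase (ALDOA/B/C) IC50 by NADH-coupled assay: enzyme plus serial compound dilutions, 0.41 mM NADH and TPI in 0.1 M Tris pH 7.4/0.2 M K-acetate, 3 min at 37 °C. Started with FBP and […], A340 read every 30 s for 6 min. Ratios against the FBPase IC50 from malachite green phosphate assay (620 nm).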

The species named for data set [5] is Homo sapiens. In words: Selectivity ratio of IC50 for human FBPase to IC50 for recombinant ALDOA (unknown origin). Summed up:
as §2

Data set [6] is described as follows: Half life of the compound in GSH. It counts as physicochemical. The settings on record: GSH (glutathione). Summed up: as §1
For data set [7], the species on record is Homo sapiens. Put plainly: Selectivity ratio of IC50 for human FBPase to IC50 for recombinant ALDOC (unknown origin). The essentials:
as §2

The species named for data set [8] is Homo sapiens. Put plainly: Selectivity ratio of IC50 for human FBPase to IC50 for human GAPDH. The essentials:
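Recombinant human GAPDH (His-tag, E. coli; 0.1 mg/mL final) preincubated 30 min with compound in 10 mM sodium pyrophosphate pH 8.5 at 37 °C. Started with arsenate, 4 mM NAD+ and 12 mM G3P; A340 at 4 min. Ratio taken against FBPase IC50 from the malachite green phosphate-release assay.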

Each structure is given as a SMILES string.

What is called half-life is how long it takes for the measured level to halve. Read a low half-life as rapid decline. As for `O=C(Oc1ccccc1)N1C(=O)c2ccccc2S1(=O)=O`, the half-life was over 167 h in data set [1] and 3.04 h in data set [2].

As usually defined, the IC50 is the concentration that inhibits the measured activity by half. Low readings indicate inhibition by little substance, high ones a need for much substance. Consider `CC(NC(=O)N1C(=O)c2ccccc2S1(=O)=O)c1ccccc1` (stereo not drawn), for which the half-life in data set [1] was over 167 h; in data set [2], over 167 h; in data set [6], 0.663 h. This compound also came in with a 50% inhibitory concentration (IC50) in data set [3] of 8.7 µM. Also, the Ratio IC50 is over 25 in the data set listed under Homo sapiens [4], over 25 in the data set listed under Homo sapiens [5], over 25 in the data set filed under Homo sapiens [7] and 1.3 in the data set filed under Homo sapiens [8].

With `O=C(NCc1ccccc1Cl)N1C(=O)c2ccccc2S1(=O)=O`, the values for the half-life in data set [1], in data set [2] and in data set [6] were over 167 h, over 167 h and 0.42 h, respectively.

With `O=C(c1ccccc1)N1Cc2ccccc2C1=O`, the half-life in data set [1], in data set [2] and in data set [6] was over 167 h throughout.

`O=C(NCc1ccccc1C(F)(F)F)N1C(=O)c2ccccc2S1(=O)=O`: the half-life was over 167 h in data set [1], over 167 h in data set [2] and 0.187 h in data set [6].

On to `O=C(OCc1ccccc1)N1C(=O)c2ccccc2S1(=O)=O`, for which the half-life in data set [1] was over 167 h; in data set [2] it was over 167 h; in data set [6] it was under 0.0167 h.

Take `O=C(NCc1cccc(Br)c1)N1C(=O)c2ccccc2S1(=O)=O`: the half-life in data set [1] is over 167 h; in data set [2], over 167 h; in data set [6], 0.492 h.

Take `O=C(NCC1CCCCC1)N1C(=O)c2ccccc2S1(=O)=O`: the half-life was over 167 h in data set [1], over 167 h in data set [2] and 0.963 h in data set [6]. Moreover, the IC50 in data set [3] stood at 16.4 µM.

Take `O=C(NCc1ccccc1F)N1C(=O)c2ccccc2S1(=O)=O`: the half-life was over 167 h in data set [1], over 167 h in data set [2] and 0.598 h in data set [6]. Also, 4.2 µM corresponded to half-maximal inhibition in data set [3] (IC50). The Ratio IC50 in the data set listed under Homo sapiens [4] is over 25; in the data set listed under Homo sapiens [5], over 25; in the data set listed under Homo sapiens [7], over 25; in the data set listed under Homo sapiens [8], 16.3.

For the compound `O=C(NCc1ccccc1Br)N1C(=O)c2ccccc2S1(=O)=O`, the half-life is over 167 h in data set [1], over 167 h in data set [2] and 0.253 h in data set [6].

Regarding `O=C(NCc1cccc2ccccc12)N1C(=O)c2ccccc2S1(=O)=O`, the half-life was over 167 h in data set [1], over 167 h in data set [2] and 0.395 h in data set [6].

Regarding `CCCNC(=O)N1C(=O)c2ccccc2S1(=O)=O`, the values for the half-life in data set [1], in data set [2] and in data set [6] were over 167 h, over 167 h and 0.775 h, respectively. Moreover, the IC50 in data set [3] was over 500 µM.

For `O=C(NCc1ccc(C(F)(F)F)cc1)N1C(=O)c2ccccc2S1(=O)=O`, the half-life in data set [1] was over 167 h; in data set [2] it was over 167 h; in data set [6], 0.212 h.

In the case of `O=C(NCCc1ccccc1)N1C(=O)c2ccccc2S1(=O)=O`, the half-life was over 167 h in data set [1], over 167 h in data set [2] and 0.56 h in data set [6].

In the case of `Cc1ccccc1CNC(=O)N1C(=O)c2ccccc2S1(=O)=O`, the half-life is over 167 h in data set [1], over 167 h in data set [2] and 0.792 h in data set [6]. Further, it took 3.6 µM to reach half-maximal inhibition in data set [3] (IC50). Further, the Ratio IC50 in the data set listed under Homo sapiens [4] was over 25; in the data set listed under Homo sapiens [5], over 25; in the data set filed under Homo sapiens [7], over 25; in the data set listed under Homo sapiens [8], 3.6.

Consider `O=C(CCc1ccccc1)N1C(=O)c2ccccc2S1(=O)=O`, for which the half-life in data set [1] was over 167 h; in data set [2], 5.78 h.

For `O=C(Cc1ccccc1)N1C(=O)c2ccccc2S1(=O)=O`, the half-life was over 167 h in data set [1] and 3.4 h in data set [2].

As to `COc1ccc(CNC(=O)N2C(=O)c3ccccc3S2(=O)=O)cc1`, in data set [6], the half-life stood at 0.187 h.

Regarding `O=C(c1ccccc1)N1Cc2ccccc2S1(=O)=O`, the half-life in data set [1], in data set [2] and in data set [6] was over 167 h each time.

Turning to `O=C(NCc1cccs1)N1C(=O)c2ccccc2S1(=O)=O`, the half-life in data set [1] is over 167 h; in data set [2], over 167 h; in data set [6], 0.365 h.

Turning to `O=C(c1ccccc1)N1C(=O)c2ccccc2S1(=O)=O`, the half-life is over 167 h in data set [1] and over 0.875 h in data set [2].

Consider `COc1cccc(CNC(=O)N2C(=O)c3ccccc3S2(=O)=O)c1`, for which the half-life in data set [1] was over 167 h; in data set [2], over 167 h; in data set [6], 0.523 h. Moreover, the IC50 in data set [3] was found to be 1.9 µM. Further, the Ratio IC50 in the data set listed under Homo sapiens [4], in the data set filed under Homo sapiens [5], in the data set filed under Homo sapiens [7] and in the data set listed under Homo sapiens [8] was over 25 in each case.

`O=C(NCc1ccc(Br)cc1)N1C(=O)c2ccccc2S1(=O)=O` displayed a half-life in data set [6] of 0.187 h.

For the origin of these results see ChEMBL document CHEMBL5143731, “N-Acylamino Saccharin as an Emerging Cysteine-Directed Covalent Warhead and Its Application in the Identification of Novel FBPase Inhibitors toward Glucose Reduction” (J Med Chem, 2022).
